Legend:
Type in all cases: functional
Staphylococcus aureus = assay: Antibacterial activity against Staphylococcus aureus MTCC 2901 after 24 hrs by tube dilution method
Bacillus subtilis = assay: Antibacterial activity against Bacillus subtilis MTCC 2063 after 24 hrs by tube dilution method
Escherichia coli = assay: Antibacterial activity against Escherichia coli MTCC 1652 after 24 hrs by tube dilution method
Candida albicans = assay: Antifungal activity against Candida albicans MTCC 227 after 48 hrs by tube dilution method
Aspergillus niger = assay: Antifungal activity against Aspergillus niger MTCC 8184 after 7 days by tube dilution method
Method in brief: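 Tube (serial) dilution MIC in Sabouraud dextrose broth I.P., 25 °C for 7 days. Results are recorded as MIC and reported as pMIC in mM.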

MCF7 [1] = assay: Growth inhibition of human MCF7 cells at 50 uM after 48 hrs by MTT assay; settings: MCF7, 48 h, read-out: GI
Method in brief: (§1)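 Cells from ECACC are kept in RPMI-1640 with 10% FCS and 1% penicillin at 37 °C in 5% CO2. They are seeded at 3×10^3 cells/well and dosed after 24 h from filter-sterilized DMSO stocks, then treated for 48 h. MTT (2.5 mg/mL in PBS) is added, formazan is dissolved in DMSO, and A570 is read. Viability is given as % of untreated.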

MCF7 [2] = assay: Growth inhibition of human MCF7 cells at 10 uM after 48 hrs by MTT assay; settings: MCF7, 48 h, read-out: GI; method in brief: as §1
A549 [3] = assay: Growth inhibition of human A549 cells at 50 uM after 48 hrs by MTT assay; settings: A549, 48 h, read-out: GI; method in brief: as §1
A549 [4] = assay: Growth inhibition of human A549 cells at 10 uM after 48 hrs by MTT assay; settings: A549, 48 h, read-out: GI; method in brief: as §1
HCT-116 [5] = assay: Growth inhibition of human HCT116 cells at 50 uM after 48 hrs by MTT assay; settings: HCT-116, 48 h, read-out: GI; method in brief: as §1
HCT-116 [6] = assay: Growth inhibition of human HCT116 cells at 10 uM after 48 hrs by MTT assay; settings: HCT-116, 48 h, read-out: GI; method in brief: as §1
PC-3 [7] = assay: Growth inhibition of human PC3 cells at 50 uM after 48 hrs by MTT assay; settings: PC-3, 48 h, read-out: GI; method in brief: as §1
PC-3 [8] = assay: Growth inhibition of human PC3 cells at 10 uM after 48 hrs by MTT assay; settings: PC-3, 48 h, read-out: GI; method in brief: as §1

| SMILES | -logMIC (Staphylococcus aureus) | -logMIC (Bacillus subtilis) | -logMIC (Escherichia coli) | -logMIC (Candida albicans) | -logMIC (Aspergillus niger) | inhibition of growth at 50 µM (MCF7 [1]) | inhibition of growth at 10 µM (MCF7 [2]) | inhibition of growth at 50 µM (A549 [3]) | inhibition of growth at 10 µM (A549 [4]) | inhibition of growth at 50 µM (HCT-116 [5]) | inhibition of growth at 10 µM (HCT-116 [6]) | inhibition of growth at 50 µM (PC-3 [7]) | inhibition of growth at 10 µM (PC-3 [8]) |
| --- | --- | --- | --- | --- | --- | --- | --- | --- | --- | --- | --- | --- | --- |
| COc1ccc(C2=NC(c3ccc(OC)cc3)c3c(ccc4ccccc34)O2)cc1 (configuration not stated) | 1.5 | 2.1 | 2.1 | 1.8 | 1.5 | 26% | 22% | 35% | 22% | 29% | 27% | 19% | 17% |
| O=C(O)c1cn(C2CC2)c2cc(N3CCNCC3)c(F)cc2c1=O [CIPROFLOXACIN] | 2.61 | 2.61 | 2.61 |  |  |  |  |  |  |  |  |  |  |
| Cc1ccc(C2=NC(c3ccc(C)cc3)c3c(ccc4ccccc34)O2)cc1 (configuration not stated) | 1.46 | 2.07 | 1.46 | 1.76 | 1.46 | 37% | 30% | 36% | 17% | 24% | 19% | 5% | 1% |
| O=[N+]([O-])c1ccc(C2=NC(c3ccccc3)c3c(ccc4ccccc34)O2)cc1 (configuration not stated) | 1.78 | 1.78 | 1.78 | 1.78 | 1.48 | 42% | 34% | 43% | 17% | 14% | 4% | 8% | 6% |
| Clc1ccc(C2=NC(c3ccc(Cl)cc3)c3c(ccc4ccccc34)O2)cc1 (configuration not stated) | 1.51 | 1.81 | 2.11 | 1.81 | 1.51 | 38% | 16% | 54% | 28% | 10% | 2% | 2% | 1% |
| Cc1ccc(C2N=C(c3ccc(F)cc3)Oc3ccc4ccccc4c32)cc1 (configuration not stated) | 1.47 | 2.07 | 2.07 | 1.77 | 1.47 | 44% | 20% | 44% | 16% | 23% | 18% | 19% | 5% |
| Cc1ccc(C2N=C(c3ccccc3)Oc3ccc4ccccc4c32)cc1 (configuration not stated) | 1.45 | 1.75 | 2.35 | 1.75 | 1.45 | 32% | 17% | 37% | 17% | 8% | 2% | 3% | 1% |
| Cc1ccc(C2N=C(c3ccc([N+](=O)[O-])cc3)Oc3ccc4ccccc4c32)cc1 (configuration not stated) | 1.8 | 1.8 | 1.8 | 1.8 | 1.5 | 40% | 35% | 41% | 13% | 21% | 7% | 12% | 8% |
| Cc1ccc(C2N=C(c3ccc(Cl)cc3)Oc3ccc4ccccc4c32)cc1 (configuration not stated) | 1.49 | 1.79 | 0.88 | 1.79 | 1.49 | 37% | 21% | 28% | 16% | 6% | 3% | 13% | 8% |
| Brc1ccc(C2=NC(c3ccccc3)c3c(ccc4ccccc34)O2)cc1 (configuration not stated) | 1.52 | 1.82 | 1.52 | 1.82 | 1.52 | 39% | 27% | 40% | 23% | 29% | 6% | 11% | 4% |
| COc1ccc(C2=NC(c3ccc(C)cc3)c3c(ccc4ccccc34)O2)cc1 (configuration not stated) | 1.78 | 1.78 | 2.08 | 1.78 | 1.48 | 39% | 36% | 36% | 15% | 14% | 7% | 10% | 1% |
| Cc1ccc(C2=NC(c3ccccc3)c3c(ccc4ccccc34)O2)cc1 (configuration not stated) | 1.75 | 1.45 | 2.05 | 1.75 | 1.45 | 46% | 36% | 43% | 19% | 38% | 8% | 20% | 14% |
| OC(Cn1cncn1)(Cn1cncn1)c1ccc(F)cc1F [FLUCONAZOLE] |  |  |  | 2.64 | 2.64 |  |  |  |  |  |  |  |  |
| Cc1ccc(C2N=C(c3ccc(Br)cc3)Oc3ccc4ccccc4c32)cc1 (configuration not stated) | 1.83 | 1.83 | 1.83 | 1.83 | 1.53 | 33% | 26% | 32% | 13% | 10% | 2% | 2% | 0% |
| Clc1ccc(C2=NC(c3ccccc3)c3c(ccc4ccccc34)O2)cc1 (configuration not stated) | 1.77 | 1.77 | 2.37 | 1.77 | 1.47 | 39% | 27% | 38% | 17% | 29% | 3% | 19% | 9% |
| c1ccc(C2=NC(c3ccccc3)c3c(ccc4ccccc34)O2)cc1 (configuration not stated) | 1.43 | 2.03 | 2.33 | 1.73 | 1.43 | 37% | 26% | 36% | 19% | 22% | 5% | 16% | 1% |

— ChEMBL document CHEMBL2086288, “Synthesis, antimicrobial and cytotoxicity study of 1,3-disubstituted-1H-naphtho[1,2-e][1,3]oxazines” (2012)
